Results on one compound are retold here after ChEMBL document CHEMBL3867440, “Hernandezine, a Bisbenzylisoquinoline Alkaloid with Selective Inhibitory Activity against Multidrug-Resistance-Linked ATP-Binding Cassette Drug Transporter ABCB1” (J Nat Prod, 2016).

Molecules are shown by their SMILES.

The target of series [1] is T1, ATP-dependent translocase ABCB1 (Homo sapiens, UniProt P08183). Put plainly: Inhibition of ABCB1 in human NCI-ADR-RES cells assessed as potentiation of colchicine-induced cytotoxicity by measuring colchicine resistance ratio at 50 nM after 72 hrs by MTT assay relative to parental OVCAR8 cells (reference value: 59). It is filed as cell-based. The following applies: ovcar-8, 72 h, 0.05 µM. In outline: (§1)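 Cells were kept in drug-free DMEM with 10% FCS for 7 days before assay, then plated at 5000 cells/well for 24 h. Drug at various concentrations was added with a nontoxic fixed level of modulator for 72 h, and the read-out was MTT. IC50 came from fitted curves (≥3 experiments). RR = IC50 of the resistant line / IC50 of the parental line.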
T1 sequence (P08183 whole entry): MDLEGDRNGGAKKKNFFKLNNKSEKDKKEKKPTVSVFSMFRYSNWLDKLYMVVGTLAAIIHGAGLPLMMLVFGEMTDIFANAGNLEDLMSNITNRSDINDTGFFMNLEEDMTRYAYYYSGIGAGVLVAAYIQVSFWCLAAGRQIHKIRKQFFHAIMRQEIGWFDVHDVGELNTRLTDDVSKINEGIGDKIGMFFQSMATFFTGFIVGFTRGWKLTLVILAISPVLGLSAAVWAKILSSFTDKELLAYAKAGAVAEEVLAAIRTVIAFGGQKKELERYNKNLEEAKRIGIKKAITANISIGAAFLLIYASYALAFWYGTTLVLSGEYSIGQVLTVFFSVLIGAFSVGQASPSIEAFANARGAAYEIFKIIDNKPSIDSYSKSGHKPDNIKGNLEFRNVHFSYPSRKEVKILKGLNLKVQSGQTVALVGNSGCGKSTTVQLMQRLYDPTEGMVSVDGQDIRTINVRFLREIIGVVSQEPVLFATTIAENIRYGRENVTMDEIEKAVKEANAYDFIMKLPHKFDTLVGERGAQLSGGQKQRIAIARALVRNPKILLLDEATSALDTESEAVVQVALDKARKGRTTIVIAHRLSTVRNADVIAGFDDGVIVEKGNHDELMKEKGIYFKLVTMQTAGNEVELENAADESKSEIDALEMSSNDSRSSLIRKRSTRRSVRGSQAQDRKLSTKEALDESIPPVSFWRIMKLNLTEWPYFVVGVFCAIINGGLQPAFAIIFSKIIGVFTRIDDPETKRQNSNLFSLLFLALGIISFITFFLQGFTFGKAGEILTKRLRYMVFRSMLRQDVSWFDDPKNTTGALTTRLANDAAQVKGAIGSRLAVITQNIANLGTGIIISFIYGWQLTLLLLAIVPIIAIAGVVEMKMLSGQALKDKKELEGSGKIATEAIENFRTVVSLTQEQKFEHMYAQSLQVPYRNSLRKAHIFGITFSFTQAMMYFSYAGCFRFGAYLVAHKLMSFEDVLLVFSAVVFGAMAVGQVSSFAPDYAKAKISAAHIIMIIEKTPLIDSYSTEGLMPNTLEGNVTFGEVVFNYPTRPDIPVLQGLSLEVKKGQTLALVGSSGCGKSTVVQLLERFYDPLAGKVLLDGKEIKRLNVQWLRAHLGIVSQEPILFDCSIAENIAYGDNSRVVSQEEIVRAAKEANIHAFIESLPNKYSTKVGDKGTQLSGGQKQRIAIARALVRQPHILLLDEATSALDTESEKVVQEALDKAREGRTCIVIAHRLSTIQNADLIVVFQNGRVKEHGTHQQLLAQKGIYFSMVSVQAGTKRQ
In general terms: Tetrazolium dyes change colour on reduction, which living cells bring about.

For series [2], the target named is T1, ATP-dependent translocase ABCB1. Put plainly: Inhibition of ABCB1 in human KBV1 cells assessed as potentiation of doxorubicin-induced cytotoxicity by measuring doxorubicin resistance ratio at 100 nM after 72 hrs by MTT assay relative to parental KB-3-1 cells (reference value: 34). The format is cell-based. The settings on record: kbv1, 72 h, 0.1 µM. In a few lines: as §1

The target is the same in series [3]. Put plainly: Binding affinity to Vanadate-sensitive ABCB1 (unknown origin).
Series [4] in a line: Cytotoxicity against HEK293 cells assessed as reduction in cell viability at 1 uM after 72 hrs by CCK8 assay. The format is toxicity, cell-based. The settings on record: human, hek293, 72 h.
In series [5] the target is T1, ATP-dependent translocase ABCB1. Put plainly: Inhibition of human ABCB1-mediated efflux transfected in HEK293 cells assessed as accumulation of fluorescent dye at 1 uM by calcein-AM dye based FACS analysis. It is filed as cell-based. The settings on record: hek293, 1 µM. In outline:
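The HEK293 cells, transfected with human ABCB1 (parental HEK293 as control), were trypsinized and resuspended in IMDM with 5% FCS. Calcein-AM was added to 3 × 10^5 cells in 4 mL, with or without test compound (single 1 μM or a concentration series) or 3 μM tariquidar. Fluorescence was read immediately by flow cytometry. Results are the mean ± SEM of at least three experiments.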

The target is the same in series [6]. The experiment in a line: Inhibition of ABCB1 in human KBV1 cells assessed as potentiation of doxorubicin-induced cytotoxicity by measuring doxorubicin resistance ratio at 200 nM after 72 hrs by MTT assay relative to parental KB-3-1 cells (reference value: 34). The following applies: kbv1, 72 h, 0.2 µM. The format is cell-based. In a few lines: as §1
Series [7] has the same target. The experiment in a line: Inhibition of ABCB1 in human KBV1 cells assessed as potentiation of colchicine-induced cytotoxicity by measuring colchicine resistance ratio at 100 nM after 72 hrs by MTT assay relative to parental KB-3-1 cells (reference value: 55). It is filed as cell-based. The following applies: kbv1, 72 h, 0.1 µM. In a few lines:
as §1

The test system of series [8] is KB 3-1. Put plainly: Potentiation of colchicine-induced apoptosis in human KB-3-1 cells assessed as early apoptotic cells at 1 uM after 48 hrs by Annexin V-FITC/propidium iodide staining based FACS analysis (reference value: 30.5%). It is filed as functional.
Series [9] concerns the target T1, ATP-dependent translocase ABCB1. Put plainly: Inhibition of ABCB1 in human KBV1 cells assessed as potentiation of doxorubicin-induced cytotoxicity by measuring doxorubicin resistance ratio at 50 nM after 72 hrs by MTT assay relative to parental KB-3-1 cells (reference value: 34). It is filed as cell-based. The following applies: kbv1, 72 h, 0.05 µM. In outline: as §1

In series [10] the test system is KB 3-1. The experiment in a line: Potentiation of colchicine-induced apoptosis in human KB-3-1 cells assessed as viable cells at 1 uM after 48 hrs by Annexin V-FITC/propidium iodide staining based FACS analysis (reference value: 38.9%). The format is functional. The settings on record: KB 3-1, 48 h, read-out: Activity. For orientation: Flow cytometry measures light scatter and fluorescence of single cells or particles in a stream.

The target of series [11] is T1, ATP-dependent translocase ABCB1. Put plainly: Inhibition of human ABCB1 transfected in HEK293 cells assessed as potentiation of doxorubicin-induced cytotoxicity by measuring doxorubicin resistance ratio at 50 nM after 72 hrs by CCK8 assay relative to parental HEK293 cells (reference value: 96). The format is cell-based. The settings on record: hek293, 72 h, 0.05 µM.

Series [12] shares this target. Put plainly: Inhibition of ABCB1 in human NCI-ADR-RES cells assessed as potentiation of doxorubicin-induced cytotoxicity by measuring doxorubicin resistance ratio at 500 nM after 72 hrs by MTT assay relative to parental OVCAR8 cells (reference value: 46). It is filed as cell-based. The settings on record: ovcar-8, 72 h, 0.5 µM. In a few lines:
as §1

For series [13] the target is unchanged. Put plainly: Inhibition of ABCB1 in human NCI-ADR-RES cells assessed as potentiation of colchicine-induced cytotoxicity by measuring colchicine resistance ratio at 100 nM after 72 hrs by MTT assay relative to parental OVCAR8 cells (reference value: 59). It is filed as cell-based. The following applies: ovcar-8, 72 h, 0.1 µM. In a few lines: as §1
For series [14] the target is unchanged. The experiment in a line: Inhibition of ABCB1 in human NCI-ADR-RES cells assessed as potentiation of vincristine-induced cytotoxicity by measuring vincristine resistance ratio at 500 nM after 72 hrs by MTT assay relative to parental OVCAR8 cells (reference value: 435). The format is cell-based. The settings on record: ovcar-8, 72 h, 0.5 µM. In a few lines:
as §1

The target is the same in series [15]. The experiment in a line: Inhibition of ABCB1 in human NCI-ADR-RES cells assessed as potentiation of doxorubicin-induced cytotoxicity at 1 uM after 72 hrs by MTT assay. It is filed as cell-based. In outline:
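The cells were kept in drug-free medium for 7 days. They were seeded at 5000 cells/well, allowed to attach for 24 h at 37 °C, then exposed to graded doxorubicin with or without 50–500 nM test compound or 1 μM tariquidar for a further 72 h. Viability was read by MTT. Results are means of at least three independent experiments.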

In series [16] the test system is KB 3-1. Put plainly: Induction of apoptosis in human KB-3-1 cells assessed as necrotic cells at 1 uM after 48 hrs by Annexin V-FITC/propidium iodide staining based FACS analysis (reference value: 0.7%). The format is functional.
Series [17] addresses T1, ATP-dependent translocase ABCB1. The experiment in a line: Inhibition of ABCB1 in human NCI-ADR-RES cells assessed as potentiation of doxorubicin-induced cytotoxicity by measuring doxorubicin resistance ratio at 50 nM after 72 hrs by MTT assay relative to parental OVCAR8 cells (reference value: 46). The format is cell-based. The following applies: ovcar-8, 72 h, 0.05 µM. In outline: as §1

Series [18] concerns KB 3-1. Put plainly: Induction of apoptosis in human KB-3-1 cells assessed as viable cells at 1 uM after 48 hrs by Annexin V-FITC/propidium iodide staining based FACS analysis (reference value: 88.4%). It is filed as functional. The following applies: KB 3-1, 48 h, read-out: Activity.
Series [19] concerns the target T1, ATP-dependent translocase ABCB1. The experiment in a line: Inhibition of ABCB1 in human NCI-ADR-RES cells assessed as potentiation of vincristine-induced cytotoxicity by measuring vincristine resistance ratio at 200 nM after 72 hrs by MTT assay relative to parental OVCAR8 cells (reference value: 435). It is filed as cell-based. The settings on record: ovcar-8, 72 h, 0.2 µM. In outline: as §1

Series [20] shares this target. The experiment in a line: Induction of Vanadate-sensitive ABCB1 (unknown origin) assessed as ATPase activity by measuring concentration required for 50% maximal stimulation by Pgp-glo assay. In outline:
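Vanadate-sensitive ABCB1 ATPase activity was measured with the Pgp-Glo system using […], across 0–1 μM test compound. Points are the mean of at least three independent experiments.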

The target is the same in series [21]. Put plainly: Inhibition of human ABCB1 transfected in HEK293 cells assessed as potentiation of doxorubicin-induced cytotoxicity by measuring doxorubicin resistance ratio at 100 nM after 72 hrs by CCK8 assay relative to parental HEK293 cells (reference value: 96). The format is cell-based. The following applies: hek293, 72 h, 0.1 µM.
In a further series the target is ABCB1 (P-glycoprotein) (Homo sapiens, UniProt P08183). The experiment in a line: Induction of Vanadate-sensitive ABCB1 (unknown origin) assessed as increase in ATPase activity up to 1 uM by Pgp-glo assay relative to control. The settings on record: read-out: FC. In a few lines:
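Vanadate-sensitive ABCB1 ATPase activity measured with the Pgp-Glo system as […], across 0–1 μM test compound. Points are means of at least three independent experiments.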

Chain of ABCB1 (P-glycoprotein) (P08183 whole entry): as above

With `COc1ccc2cc1Oc1ccc(cc1)C[C@H]1c3cc(c(OC)cc3CCN1C)Oc1c(OC)c(OC)c(OC)c3c1[C@H](C2)N(C)CC3` [HERNANDEZINE], the Ratio in [1] was determined as 46; in series [2], 5; in [6], 2; in series [7], 21; in series [9], 9; in series [11], 16. Also, the Ratio in series [12] amounted to 2; in series [13], 23; in series [14] it was 19; in [17], 26; in series [19], 196; in [21], 11. The same compound returned a Ki in series [3] of 0.02 µM. The Activity result in series [4] is on record as “Non-Toxic”; with KB 3-1 [8], 31.1%; in the series with KB 3-1 [16], 0.2%; in series [20] (human), “Dose-dependent effect”. The “inhibition (INH)” value in [5] and in [15] was “Active” throughout. Besides, the viability at 1 µM with KB 3-1 [10] was 37.4%; with KB 3-1 [18] it was 88.8%. In addition, in [20] (read-out: Activity), the EC50 was 0.02 µM. For the same compound, on ABCB1 (P-glycoprotein), the fold induction came out at 7.

One may read the Ki as the dissociation constant of the complex between target and ligand, obtained from inhibition or displacement.
